{"data": "Measured values gathered from unrelated publications", "target": "Casein kinase II subunit alpha' (CSNK2A2, Homo sapiens, UniProt P19784)", "note": "Lines come from different studies, so protocols differ."}
{"SMILES": "CN(C)C(=O)Cn1cc(-c2nc([C@@](C)(c3ccc(-c4cnc(N)nc4)cc3)C3CC3)no2)cn1", "assay": "cell-free assay, competition with immobilised ligand", "conditions": "1 µM", "quantity": "remaining binding", "value": "90%"}
{"SMILES": "O=C1NC(=O)c2cc(Nc3ccc(F)cc3)c(Nc3ccc(F)cc3)cc21", "assay": "cell-free assay, inhibitor", "conditions": "0.5 µM", "quantity": "remaining signal", "value": "104%"}
{"SMILES": "CNCc1ccccc1-c1csc([C@@H](C)Nc2nc(C)nc3cc(OC)c(OC)cc23)c1", "assay": "cell-free assay, competition with immobilised ligand", "conditions": "1 µM", "quantity": "remaining binding", "value": "100%"}
{"SMILES": "COc1cc2ncnc(Nc3ccc(Oc4ccccc4)cc3C)c2cc1OC", "assay": "enzyme activity, inhibitor", "conditions": "1 µM", "quantity": "inhibition", "value": "7%"}
{"SMILES": "O=C(Nc1cccnn1)N1CCC(=Cc2cccc(Oc3ccc(C(F)(F)F)cn3)c2)CC1", "assay": "cell-free assay, competition with immobilised ligand", "conditions": "1 µM", "quantity": "remaining binding", "value": "100%"}
{"SMILES": "CC(C)(O)[C@H]1CC[C@H](Nc2ccc3ncc(-c4cccc(C(F)(F)F)c4)n3n2)CC1", "assay": "enzyme activity, inhibitor", "conditions": "1 µM", "quantity": "remaining activity", "value": "73.6%"}
{"SMILES": "Cn1cnc(Br)c1C1=CN(c2ncnc3[nH]cnc23)CCS1", "assay": "enzyme activity, inhibitor, radiometric", "conditions": "2 µM", "quantity": "inhibition", "value": "46.5%"}
{"SMILES": "COc1cc2c(Nc3ccc(Br)cc3F)ncnc2cc1OCC1CCN(C)CC1", "assay": "cell-free assay", "conditions": "0.5 µM", "quantity": "remaining signal", "value": "96.5%"}
{"SMILES": "COc1cc(Cl)c(C(=O)N[C@@H](CN[C@H]2CC[C@@H](N)CC2)Cc2ccc(C#N)cc2)cc1-c1ccc(CN[C@H](C)c2ccc(C)cc2)o1", "assay": "enzyme activity, inhibitor", "conditions": "1 µM", "quantity": "remaining activity", "value": "106%"}
{"SMILES": "O=C(NCCCC1CCCCC1)c1ccc(CNC(=O)c2cnn(-c3ccccc3)c2C(F)(F)F)cc1", "assay": "cell-free assay, competition with immobilised ligand", "conditions": "0.1 µM", "quantity": "remaining binding", "value": "88%"}
{"SMILES": "O=C(Nc1cnn(-c2csc(C(=O)NC3COC3)c2)c1)Nc1c(F)cccc1Cl", "assay": "enzyme activity, inhibitor", "conditions": "5 µM", "quantity": "remaining activity", "value": "96.6%"}
{"SMILES": "COc1cccc2c(NCc3ccccc3)nc(-n3c(N)nc4ccccc43)nc12", "assay": "target engagement in cells, inhibitor, chemoproteomics", "conditions": "20 mM", "quantity": "inhibition", "value": "-11.7%"}
{"SMILES": "CCS(=O)(=O)c1cc2cc(C[C@](O)(CC(C)(C)c3ccc(F)cc3C(N)=O)C(F)(F)F)[nH]c2cn1", "assay": "cell-free assay, competition with immobilised ligand", "conditions": "1 µM", "quantity": "remaining binding", "value": "92%"}
{"SMILES": "CCN(CC)CCNC(=O)c1c(C)[nH]c(/C=C2\\C(=O)Nc3ccc(F)cc32)c1C", "assay": "enzyme activity, inhibitor", "conditions": "10 µM", "quantity": "inhibition", "value": "49%"}
{"SMILES": "Cc1cc(NC(=O)c2cccc3cc(-c4cccc5[nH]nc(N)c45)ccc23)ccc1F", "assay": "enzyme activity, inhibitor", "conditions": "0.1 µM", "quantity": "activity vs control", "value": "109%"}
{"SMILES": "CSc1cccnc1N1CCN(Cc2nc3ccccc3[nH]2)CC1", "assay": "cell-free assay, competition with immobilised ligand", "conditions": "1 µM", "quantity": "remaining binding", "value": "100%"}
{"SMILES": "CCN(CC)c1ccc(C2=NNC(=O)CC2C)cc1[N+](=O)[O-] (stereo not drawn)", "assay": "enzyme activity, inhibitor", "conditions": "10 µM", "quantity": "remaining activity", "value": "103%"}
{"SMILES": "Cc1ccc(Nc2nccc(N(C)c3ccc4c(C)n(C)nc4c3)n2)cc1S(N)(=O)=O", "assay": "enzyme activity, inhibitor", "conditions": "10 µM", "quantity": "inhibition", "value": "-14%"}
{"SMILES": "Nc1ncnc2occ(-c3ccc(NC(=O)Nc4cc(C(F)(F)F)ccc4F)cc3)c12", "assay": "enzyme activity, inhibitor", "conditions": "20 µM", "quantity": "remaining activity", "value": "41%"}
{"SMILES": "O=C(NC[C@@H]1[C@H]2CN(C(=O)OCc3cc(C(F)(F)F)cc(C(F)(F)F)c3)C[C@@H]12)c1ccc2[nH]nnc2c1", "assay": "cell-free assay, competition with immobilised ligand", "conditions": "1 µM", "quantity": "remaining binding", "value": "92%"}
{"SMILES": "O=C(Nc1cnn(-c2csc(C(=O)NC3COC3)c2)c1)Nc1ccccc1Cl", "assay": "enzyme activity, inhibitor", "conditions": "5 µM", "quantity": "remaining activity", "value": "97.3%"}
{"SMILES": "C=CC(=O)Nc1cc(Nc2nccc(Nc3cc(Cl)c(F)cc3C(C)(C)O)n2)c(OC)cc1N1CC[C@@H](N(C)C)C1", "assay": "enzyme activity, inhibitor", "conditions": "1 µM", "quantity": "inhibition", "value": "-6%"}
{"SMILES": "CNC(=O)c1cc(Oc2ccc(NC(=O)Nc3ccc(Cl)c(C(F)(F)F)c3)cc2)ccn1", "assay": "enzyme activity, inhibitor", "conditions": "0.3 µM", "quantity": "inhibition", "value": "-33%"}
{"SMILES": "CC(C)(C)c1nc2c(s1)c1nc(N)ncc1c1ccc(NS(=O)(=O)c3c(F)cccc3F)c(F)c12", "assay": "enzyme activity, inhibitor, radiometric", "conditions": "1 µM", "quantity": "remaining activity", "value": "94%"}
